Results: ChEMBL document CHEMBL4680172, “Synthesis and biological evaluation of coumarin derivatives as α-glucosidase inhibitors” (Eur J Med Chem, 2020)
The source made the active and inactive calls. The calls are words filed in the database; no cut-off is given here.

Experiments:
Saccharomyces cerevisiae [1] = test: Inhibition of Saccharomyces cerevisiae alpha-glucosidase at 100 uM using PNPG as substrate preincubated for 10 mins followed by substrate addition measured after 30 mins relative to control; conditions: time 40.0 min
How it was run: (§1)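 Enzyme 0.1 U/mL final in 0.1 M potassium phosphate, pH 6.8, with compound added from DMSO; 10 min at 37 ℃, then PNPG at 1 mmol/L final, another 30 min at 37 ℃. Absorbance read at 405 nm against a no-compound control. Line 1 screened at a single 100 µM; IC50 from the %inhibition–concentration plot. Duplicates, means taken.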

[2] = Inhibition of Saccharomyces cerevisiae alpha-glucosidase using PNPG as substrate preincubated for 10 mins followed by substrate addition measured after 30 mins; how it was run: as §1
Saccharomyces cerevisiae [3] = test: Reversible inhibition of Saccharomyces cerevisiae alpha-glucosidase
How it was run: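 Rate (ΔOD/min) was plotted against α-glucosidase concentration at several fixed inhibitor levels, 0–35 µM. Conditions otherwise as in the PNPG 405 nm assay at pH 6.8 and 37 ℃.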

Saccharomyces cerevisiae [4] = test: Mixed type inhibition of Saccharomyces cerevisiae alpha-glucosidase assessed as equilibrium constant for free enzyme using varying level of PNPG as substrate by Lineweaver-Burk double reciprocal plot analysis
How it was run: (§2)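 Run as the PNPG/phosphate pH 6.8, 37 ℃, 405 nm assay, but with compound concentration varied together with either PNPG or enzyme level. Lineweaver-Burk plots were made. KI (free enzyme) and KIS (enzyme–substrate complex) were taken from apparent Km/Vmax and 1/Vmax plotted against inhibitor concentration.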

Saccharomyces cerevisiae [5] = test: Mixed type inhibition of Saccharomyces cerevisiae alpha-glucosidase assessed as equilibrium constant for enzyme substrate complex using varying level of PNPG as substrate by Lineweaver-Burk double reciprocal plot analysis; how it was run: as §2

Structure (SMILES)	inhibition (Saccharomyces cerevisiae [1])	IC50 [2]	inhibition (Saccharomyces cerevisiae [3])	Ke (Saccharomyces cerevisiae [4])	Ke (Saccharomyces cerevisiae [5])
O=C(/C=C/c1ccc(C(F)(F)F)cc1)Oc1cc(=O)oc2ccccc12	41.9%	> 100 µM			
O=c1ccc2ccc(O)cc2o1 [UMBELLIFERONE]		9000 µM			
O=C(/C=C/c1ccc(Cl)cc1)Oc1ccc2ccc(=O)oc2c1	29.9%	> 100 µM			
COc1ccc(/C=C/C(=O)Oc2cc(=O)oc3ccccc23)cc1	73.2%	36.9 µM			
O=C(O)/C=C/c1ccccc1 [CINNAMIC ACID]		15000 µM			
COc1cc(/C=C/C(=O)Oc2ccc3ccc(=O)oc3c2)ccc1O	20.3%	> 100 µM			
Cc1ccc(/C=C/C(=O)Oc2cc(=O)oc3ccccc23)cc1	89.9%	13 µM	Active	27 µM	13.7 µM
O=C(/C=C/c1ccc(F)cc1)Oc1cc(=O)oc2ccccc12	68.5%	41.7 µM			
COc1cc(/C=C/C(=O)Oc2cc(=O)oc3ccccc23)ccc1O	19.5%	> 100 µM			
O=C(/C=C/c1ccc(Br)cc1)Oc1ccc2ccc(=O)oc2c1	30.1%	> 100 µM			
O=C(/C=C/c1ccc(F)cc1)Oc1ccc2ccc(=O)oc2c1	26.2%	> 100 µM			
O=C(/C=C/c1ccc(Cl)cc1)Oc1cc(=O)oc2ccccc12	33.1%	> 100 µM			
O=C(/C=C/c1ccc(O)cc1)Oc1ccc2ccc(=O)oc2c1	13.1%	> 100 µM			
O=C(/C=C/c1ccccc1)Oc1cc(=O)oc2ccccc12	83.5%	19.6 µM	Active	27.4 µM	13 µM
O=C(/C=C/c1ccc(O)cc1)Oc1cc(=O)oc2ccccc12	33.2%	> 100 µM			
O=C(/C=C/c1ccc(Br)cc1)Oc1cc(=O)oc2ccccc12	61%	69.3 µM			
C[C@H]1[C@H](C)CC[C@]2(C(=O)O)CC[C@]3(C)C(=CC[C@@H]4[C@@]5(C)CC[C@H](O)C(C)(C)[C@@H]5CC[C@]43C)[C@H]12 [URSOLIC ACID]		11.4 µM			
O=C(/C=C/c1ccccc1)Oc1ccc2ccc(=O)oc2c1 [7-CINNAMOYLOXYCOUMARIN]	45.6%	> 100 µM			
COc1ccc(/C=C/C(=O)Oc2ccc3ccc(=O)oc3c2)cc1	20.2%	> 100 µM			
Cc1ccc(/C=C/C(=O)Oc2ccc3ccc(=O)oc3c2)cc1	54.7%	94.5 µM			
O=C(/C=C/c1ccc(C(F)(F)F)cc1)Oc1ccc2ccc(=O)oc2c1	38.2%	> 100 µM			
